In PMC3334872 (Chemistry & biology, 2012):

T1: GST-pRbABC (residues 376–928) (UniProt P06400 376-928)
T1 sequence (looked up): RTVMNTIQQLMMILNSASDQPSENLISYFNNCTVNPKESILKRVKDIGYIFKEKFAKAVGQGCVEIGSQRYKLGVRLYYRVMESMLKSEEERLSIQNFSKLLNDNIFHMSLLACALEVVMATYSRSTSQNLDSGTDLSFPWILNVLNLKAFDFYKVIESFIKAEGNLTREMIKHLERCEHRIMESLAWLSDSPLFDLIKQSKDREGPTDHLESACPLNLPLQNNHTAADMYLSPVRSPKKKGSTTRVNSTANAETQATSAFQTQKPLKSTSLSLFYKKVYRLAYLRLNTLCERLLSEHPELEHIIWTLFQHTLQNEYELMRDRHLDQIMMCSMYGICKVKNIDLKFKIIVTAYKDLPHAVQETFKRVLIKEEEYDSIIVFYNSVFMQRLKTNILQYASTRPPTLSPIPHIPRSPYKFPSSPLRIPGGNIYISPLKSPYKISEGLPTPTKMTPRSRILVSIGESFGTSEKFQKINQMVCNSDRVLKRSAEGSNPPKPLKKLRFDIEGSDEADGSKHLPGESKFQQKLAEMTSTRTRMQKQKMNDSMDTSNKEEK

B1: 6xHis-Ad5E1A_(CR1-3) (residues 36–189) (domain or fragment)
chain: SHFEPPTLHELYDLDVTAPEDPNEEAVSQIFPDSVMLAVQEGIDLLTFPPAPGSPEPPHLSRQPEQPEQRALGPVSMPNLVPEVIDLTCHEAGFPPSDDEDEEGEEFVLDYVEHPGHGCRSCHYHRRNTGDPDIMCSLCYMRTCGMFVYSPVSE
B2: 6xHis-HPV1AE7_(CR2-3) (residues 16–93) (domain or fragment)
chain: EPSVLDLDLYCYEEVPPDDIEEELVSPQQPYAVVASCAYCEKLVRLTVLADHSAIRQLEELLLRSLNIVCPLCTLQRQ

Assays:
SiHa cells = assay: Flow cytometry, DNA content by propidium iodide staining; format: cell-based, human; settings: 2 µM, 48 hours
Summary of the method: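 Cells seeded at 1×105 per 60 mm dish; next day test compound or DMSO added for 48 hr. Cells trypsinized, PBS-washed, fixed in 80% ethanol, pelleted 500g 5 min, stained with PI (100 µL 2mg/ml PI plus 10 µg RNase A in 10 mL PBS). DNA content analysed by flow cytometry; apoptotic fraction taken from area under the corresponding histogram region.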

[1] = biological target: E7 LxCxE peptide LxCxE peptide (Human papillomavirus type 16) (UniProt P03129); settings: cited from earlier work
E7 LxCxE peptide LxCxE peptide (Human papillomavirus type 16), sequence (P03129 whole entry, looked up, the tested form may be a part): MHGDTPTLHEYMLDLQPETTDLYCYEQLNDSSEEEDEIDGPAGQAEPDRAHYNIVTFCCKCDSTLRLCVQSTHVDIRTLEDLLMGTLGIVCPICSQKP

[2] = biological target: T1, GST-pRbABC (residues 376–928); assay: ELISA

Molecule | binding result [2] | further results
CN[C@@H]1C[C@H]2O[C@@](C)([C@@H]1OC)n1c3ccccc3c3c4c(c5c6ccccc6n2c5c31)C(=O)NC4 [staurosporine, Staurosporine] |  | apoptotic cells (SiHa cells): 34.3%
pRb (from UniProt P06400) |  | Kd [1]: 110 nM
B1 | binds | 
B2 | binds | 
